Source: ChEMBL document CHEMBL4422627, “Discovery of potent, orally bioavailable ERK1/2 inhibitors with isoindolin-1-one structure by structure-based drug design” (Eur J Med Chem, 2019)
pIC50: −log10 of the molar value.

System: HCT-116
Experiment: Antitumor activity against human HCT116 cells xenografted in Balb/c nude mouse assessed as tumor growth inhibition at 50 mg/kg, po qd for 30 days and measured every 3 days by calliper method relative to control
Assay type: functional
Conditions: HCT-116, po, read-out: TGI
Outline: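 Nude mice bearing HCT-116 xenografts; test article given as hydrochloride salt, 50 mg/kg orally once daily for 30 days; efficacy expressed as percent tumor growth inhibition.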

Row | SMILES | inhibition in vivo at 50 mg/kg
1 | O=C1c2cc(-c3ccnc(NC4CCOCC4)n3)ccc2CN1C(CO)c1cccc(Cl)c1 (configuration not stated) | 71%

Biological target: Mitogen-activated protein kinase 1 (Homo sapiens, UniProt P28482)
Sequence (P28482 whole entry): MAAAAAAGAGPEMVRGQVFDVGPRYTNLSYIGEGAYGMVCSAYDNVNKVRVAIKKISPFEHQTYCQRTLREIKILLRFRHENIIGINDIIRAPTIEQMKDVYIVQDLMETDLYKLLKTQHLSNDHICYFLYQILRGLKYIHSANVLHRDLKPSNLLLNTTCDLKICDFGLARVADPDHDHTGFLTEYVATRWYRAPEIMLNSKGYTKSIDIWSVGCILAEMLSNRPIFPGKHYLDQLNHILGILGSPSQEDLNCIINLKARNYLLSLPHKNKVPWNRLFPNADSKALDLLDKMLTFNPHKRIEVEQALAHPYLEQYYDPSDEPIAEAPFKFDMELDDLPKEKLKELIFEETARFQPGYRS
Experiment: Inhibition of ERK2 (unknown origin) using […] as substrate after 40 mins by ADP-Glo luminescence assay
Conditions: not given

Row | SMILES | pIC50
2 | O=C1c2cc(-c3ccnc(NC4CCNC4)n3)ccc2CN1C(CO)c1cccc(Cl)c1 (configuration not stated) | < 6.00
3 | O=C1c2cc(-c3ccnc(Nc4nccs4)n3)ccc2CN1C(CO)c1cccc(Cl)c1 (configuration not stated) | 7.65
4 | O=C1c2cc(-c3ccnc(NC4CCOCC4)n3)ccc2CN1C(CO)c1ccc(Cl)cc1 (configuration not stated) | 7.52
5 | O=C1c2cc(-c3ccnc(Nc4ccncc4)n3)ccc2CN1Cc1cccc(Cl)c1 | 7.44
6 | Cn1nccc1Nc1nccc(-c2ccc3c(c2)C(=O)N(Cc2ccccn2)C3)n1 | < 6.00
7 | O=C1c2cc(-c3ccnc(Nc4ncco4)n3)ccc2CN1C(CO)c1cccc(Cl)c1 (configuration not stated) | 7.03
8 | Cn1nccc1Nc1nccc(-c2ccc3c(c2)C(=O)N(Cc2cccnc2)C3)n1 | < 6.00
9 | Cn1nnnc1Nc1nccc(-c2ccc3c(c2)C(=O)N(C(CO)c2cccc(Cl)c2)C3)n1 (configuration not stated) | 7.70
10 | Cn1cc(Nc2nccc(-c3ccc4c(c3)C(=O)N([C@@H](CO)c3cccc(Cl)c3)C4)n2)cn1 | 6.20

The next compounds have a higher pIC50 than those just listed; values first:

Row | pIC50 | SMILES
11 | 7.75 | O=C1c2cc(-c3ccnc(NC4CCOCC4)n3)ccc2CN1Cc1ccc(Cl)c(F)c1
12 | 7.75 | O=C1c2cc(-c3ccnc(NCCO)n3)ccc2CN1C(CO)c1cccc(Cl)c1 (configuration not stated)
13 | 7.95 | CC(C)Nc1nccc(-c2ccc3c(c2)C(=O)N(C(CO)c2cccc(Cl)c2)C3)n1 (configuration not stated)
14 | 8.44 | Cn1cc(Nc2nccc(-c3ccc4c(c3)C(=O)N(Cc3cccc(Cl)c3)C4)n2)cn1
15 | 8.57 | O=C1c2cc(-c3ccnc(NC4CCC(O)CC4)n3)ccc2CN1C(CO)c1cccc(Cl)c1 (configuration not stated)
16 | 8.72 | Cn1nccc1Nc1nccc(-c2ccc3c(c2)C(=O)N(C(CO)c2cccc(Cl)c2)C3)n1 (configuration not stated)
17 | 8.92 | Cn1cc(Nc2nccc(-c3ccc4c(c3)C(=O)N(C(CO)c3cccc(Cl)c3)C4)n2)cn1 (configuration not stated)
18 | 8.96 | Cn1cc(Nc2nccc(-c3ccc4c(c3)C(=O)N([C@H](CO)c3cccc(Cl)c3)C4)n2)cn1
19 | 9.15 | O=C1c2cc(-c3ccnc(NC4CCOCC4)n3)ccc2CN1C(CO)c1cccc(Cl)c1 (configuration not stated)

Biological target: Mitogen-activated protein kinase 3 (Homo sapiens, UniProt P27361)
Sequence (P27361 whole entry): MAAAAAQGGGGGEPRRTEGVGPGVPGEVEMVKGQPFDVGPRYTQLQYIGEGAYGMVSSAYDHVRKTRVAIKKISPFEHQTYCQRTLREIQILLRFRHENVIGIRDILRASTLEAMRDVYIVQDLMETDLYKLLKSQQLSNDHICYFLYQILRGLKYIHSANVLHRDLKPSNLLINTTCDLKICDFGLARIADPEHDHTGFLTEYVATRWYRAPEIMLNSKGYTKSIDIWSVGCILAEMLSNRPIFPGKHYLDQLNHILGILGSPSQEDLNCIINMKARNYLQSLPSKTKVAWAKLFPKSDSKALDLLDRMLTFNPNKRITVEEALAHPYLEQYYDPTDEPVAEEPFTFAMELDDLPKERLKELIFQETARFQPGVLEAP
Experiment: Inhibition of ERK1 (unknown origin) using […] as substrate after 40 mins by ADP-Glo luminescence assay
Conditions: not given

Row | pIC50 | SMILES
20 | 7.68 | Cn1cc(Nc2nccc(-c3ccc4c(c3)C(=O)N(Cc3cccc(Cl)c3)C4)n2)cn1
21 | 8.82 | O=C1c2cc(-c3ccnc(NC4CCOCC4)n3)ccc2CN1C(CO)c1cccc(Cl)c1 (configuration not stated)
22 | 8.44 | Cn1nccc1Nc1nccc(-c2ccc3c(c2)C(=O)N(C(CO)c2cccc(Cl)c2)C3)n1 (configuration not stated)
23 | 8.39 | Cn1cc(Nc2nccc(-c3ccc4c(c3)C(=O)N(C(CO)c3cccc(Cl)c3)C4)n2)cn1 (configuration not stated)

System: HCT-116
Experiment: Antiproliferative activity against human HCT116 cells after 72 hrs by MTT assay
Assay type: functional, cell-based
Conditions: HCT-116, 72 h

Row | pIC50 | SMILES
24 | 6.83 | Cn1cc(Nc2nccc(-c3ccc4c(c3)C(=O)N(Cc3cccc(Cl)c3)C4)n2)cn1
25 | 6.81 | O=C1c2cc(-c3ccnc(NC4CCOCC4)n3)ccc2CN1C(CO)c1cccc(Cl)c1 (configuration not stated)
26 | 6.60 | Cn1nccc1Nc1nccc(-c2ccc3c(c2)C(=O)N(C(CO)c2cccc(Cl)c2)C3)n1 (configuration not stated)
27 | 6.70 | Cn1cc(Nc2nccc(-c3ccc4c(c3)C(=O)N(C(CO)c3cccc(Cl)c3)C4)n2)cn1 (configuration not stated)

System: WM 266-4
Experiment: Antiproliferative activity against human WM266.4 cells after 72 hrs by MTT assay
Assay type: functional, cell-based
Conditions: WM 266-4, 72 h

Row | SMILES | pIC50
28 | Cn1cc(Nc2nccc(-c3ccc4c(c3)C(=O)N(Cc3cccc(Cl)c3)C4)n2)cn1 | 6.76
29 | O=C1c2cc(-c3ccnc(NC4CCOCC4)n3)ccc2CN1C(CO)c1cccc(Cl)c1 (configuration not stated) | 6.59
30 | Cn1nccc1Nc1nccc(-c2ccc3c(c2)C(=O)N(C(CO)c2cccc(Cl)c2)C3)n1 (configuration not stated) | 6.66
31 | Cn1cc(Nc2nccc(-c3ccc4c(c3)C(=O)N(C(CO)c3cccc(Cl)c3)C4)n2)cn1 (configuration not stated) | 6.68

System: SW626
Experiment: Antiproliferative activity against human SW626 cells after 72 hrs by MTT assay
Assay type: functional, cell-based
Conditions: SW626, 72 h

Row | pIC50 | SMILES
32 | 6.68 | Cn1cc(Nc2nccc(-c3ccc4c(c3)C(=O)N(Cc3cccc(Cl)c3)C4)n2)cn1
33 | 6.61 | O=C1c2cc(-c3ccnc(NC4CCOCC4)n3)ccc2CN1C(CO)c1cccc(Cl)c1 (configuration not stated)
34 | 6.60 | Cn1nccc1Nc1nccc(-c2ccc3c(c2)C(=O)N(C(CO)c2cccc(Cl)c2)C3)n1 (configuration not stated)
35 | 6.69 | Cn1cc(Nc2nccc(-c3ccc4c(c3)C(=O)N(C(CO)c3cccc(Cl)c3)C4)n2)cn1 (configuration not stated)

System: COLO 205
Experiment: Antiproliferative activity against human COLO205 cells after 72 hrs by MTT assay
Assay type: functional, cell-based
Conditions: COLO 205, 72 h

Row | pIC50 | SMILES
36 | 6.69 | Cn1cc(Nc2nccc(-c3ccc4c(c3)C(=O)N(Cc3cccc(Cl)c3)C4)n2)cn1
37 | 6.71 | O=C1c2cc(-c3ccnc(NC4CCOCC4)n3)ccc2CN1C(CO)c1cccc(Cl)c1 (configuration not stated)
38 | 6.60 | Cn1nccc1Nc1nccc(-c2ccc3c(c2)C(=O)N(C(CO)c2cccc(Cl)c2)C3)n1 (configuration not stated)
39 | 6.64 | Cn1cc(Nc2nccc(-c3ccc4c(c3)C(=O)N(C(CO)c3cccc(Cl)c3)C4)n2)cn1 (configuration not stated)

System: NCM460
Experiment: Cytotoxicity against human NCM460 cells assessed as reduction in cell viability at 10000 nM after 72 hrs by MTT assay
Assay type: cell-based
Conditions: ncm460, 72 h, 10 µM

Row | SMILES | Activity
40 | O=C1c2cc(-c3ccnc(NC4CCOCC4)n3)ccc2CN1C(CO)c1cccc(Cl)c1 (configuration not stated) | Non-Toxic
41 | Cn1cc(Nc2nccc(-c3ccc4c(c3)C(=O)N(C(CO)c3cccc(Cl)c3)C4)n2)cn1 (configuration not stated) | Non-Toxic

System: HCT-116
Experiment: Induction of apoptosis in human HCT116 cells assessed as early apoptotic cells at 1 uM after 72 hrs by annexin V-FITC and propidium iodide staining based flow cytometric analysis (reference value: 3.88%)
Assay type: functional
Conditions: not given
Outline: (§1)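 HCT116 cells treated with compound, PI-stained, and analysed for apoptosis by flow cytometry; means ± SD of three independent experiments, each condition in triplicate.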

Row | SMILES | Activity
42 | O=C1c2cc(-c3ccnc(NC4CCOCC4)n3)ccc2CN1C(CO)c1cccc(Cl)c1 (configuration not stated) | 27.7%

System: HCT-116
Experiment: Induction of apoptosis in human HCT116 cells assessed as late apoptotic cells at 1 uM after 72 hrs by annexin V-FITC and propidium iodide staining based flow cytometric analysis (reference value: 1.20%)
Assay type: functional
Conditions: not given
Outline: as §1

Row | SMILES | Activity
43 | O=C1c2cc(-c3ccnc(NC4CCOCC4)n3)ccc2CN1C(CO)c1cccc(Cl)c1 (configuration not stated) | 10.4%

System: HCT-116
Experiment: Induction of apoptosis in human HCT116 cells assessed as necrotic cells at 1 uM after 72 hrs by annexin V-FITC and propidium iodide staining based flow cytometric analysis (reference value: 0.21%)
Assay type: functional
Conditions: not given
Outline: as §1

Row | SMILES | Activity
44 | O=C1c2cc(-c3ccnc(NC4CCOCC4)n3)ccc2CN1C(CO)c1cccc(Cl)c1 (configuration not stated) | 0.12%

System: HCT-116
Experiment: Induction of apoptosis in human HCT116 cells assessed as viable cells at 1 uM after 72 hrs by annexin V-FITC and propidium iodide staining based flow cytometric analysis (reference value: 94.3%)
Assay type: functional
Conditions: HCT-116, 72 h, read-out: Activity
Outline: as §1

Row | SMILES | viability at 1 µM
45 | O=C1c2cc(-c3ccnc(NC4CCOCC4)n3)ccc2CN1C(CO)c1cccc(Cl)c1 (configuration not stated) | 61.3%

System: HCT-116
Experiment: Cell cycle arrest in human HCT116 cells assessed as accumulation at G0/G1 phase at 1 uM after 72 hrs by annexin V-FITC and propidium iodide staining based flow cytometric analysis (reference value: 44.3%)
Assay type: functional
Conditions: not given

Row | SMILES | Activity
46 | O=C1c2cc(-c3ccnc(NC4CCOCC4)n3)ccc2CN1C(CO)c1cccc(Cl)c1 (configuration not stated) | 58%

System: HCT-116
Experiment: Cell cycle arrest in human HCT116 cells assessed as accumulation at G2/M phase at 1 uM after 72 hrs by annexin V-FITC and propidium iodide staining based flow cytometric analysis (reference value: 43.5%)
Assay type: functional
Conditions: not given

Row | SMILES | Activity
47 | O=C1c2cc(-c3ccnc(NC4CCOCC4)n3)ccc2CN1C(CO)c1cccc(Cl)c1 (configuration not stated) | 29.5%

System: not listed separately
Experiment: Toxicity against Balb/c nude mouse xenografted with human HCT116 cells assessed as reduction in body weight at 50 mg/kg, po qd for 30 days and measured every 3 days
Assay type: organism-based
Conditions: in vivo
Outline: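 HCT-116 xenograft nude mice dosed at 50 mg/kg orally once daily for 30 days; body weight recorded every 3 days.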

Row | SMILES | Activity
48 | O=C1c2cc(-c3ccnc(NC4CCOCC4)n3)ccc2CN1C(CO)c1cccc(Cl)c1 (configuration not stated) | Non-Toxic

System: K562
Experiment: Antiproliferative activity against human K562 cells after 72 hrs by MTT assay
Assay type: functional, cell-based
Conditions: K562, 72 h

Row | pIC50 | SMILES
49 | 5.56 | Cn1cc(Nc2nccc(-c3ccc4c(c3)C(=O)N(Cc3cccc(Cl)c3)C4)n2)cn1
50 | 5.50 | O=C1c2cc(-c3ccnc(NC4CCOCC4)n3)ccc2CN1C(CO)c1cccc(Cl)c1 (configuration not stated)
51 | 5.53 | Cn1nccc1Nc1nccc(-c2ccc3c(c2)C(=O)N(C(CO)c2cccc(Cl)c2)C3)n1 (configuration not stated)
52 | 5.42 | Cn1cc(Nc2nccc(-c3ccc4c(c3)C(=O)N(C(CO)c3cccc(Cl)c3)C4)n2)cn1 (configuration not stated)
